Results from ChEMBL document CHEMBL5678799 (Biochem J, 2009).

Legend:
[1] = target: CDK2/Cyclin A2 (Homo sapiens) (UniProt P24941+P20248); assay: Inhibition of recombinant human N-terminal GST-tagged CDK2 (2 to 298 residues)/N-terminal GST-tagged Cyclin A2 (171 to 432 residues) expressed in Escherichia coli assessed as remaining activity at 10 uM using YSPTSPSYSPTSPSYSPTSPKKK as substrate incubated for 30 mins in presence of [gamma-33P]ATP by filter binding method relative to control
Summary of the method: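 Incubations ran robotically for 30 min at room temperature (21 °C) under linear conditions. Results are percent activity remaining versus controls without compound, as the mean of triplicates ± S.D.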

[2] = target: Serine/threonine-protein kinase BRSK2 (Homo sapiens) (UniProt Q8IWQ3); assay: Inhibition of recombinant human N-terminal His6-tagged BRSK2 (2 to 674 residues) expressed in baculovirus infected Sf21 cells assessed as remaining activity at 1 uM using KKLNRTLSFAEPG as substrate incubated for 30 mins in presence of [gamma-33P]ATP by filter binding method relative to control
Summary of the method: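 Assays ran 30 min at 21 °C, robotically and in the linear range. Remaining activity is given relative to incubations lacking compound, as the average of triplicate determinations ± S.D.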

[3] = target: Insulin-like growth factor 1 receptor (Homo sapiens) (UniProt P08069); assay: Inhibition of recombinant human N-terminal His6-tagged IGF1R (954 to 1367 residues) expressed in baculovirus infected Sf21 cells assessed as remaining activity at 1 uM using KKKSPGEYVNIEFG as substrate incubated for 30 mins in presence of [gamma-33P]ATP by filter binding method relative to control
Chain of Insulin-like growth factor 1 receptor (Homo sapiens) (P08069 31-736 limits assumed): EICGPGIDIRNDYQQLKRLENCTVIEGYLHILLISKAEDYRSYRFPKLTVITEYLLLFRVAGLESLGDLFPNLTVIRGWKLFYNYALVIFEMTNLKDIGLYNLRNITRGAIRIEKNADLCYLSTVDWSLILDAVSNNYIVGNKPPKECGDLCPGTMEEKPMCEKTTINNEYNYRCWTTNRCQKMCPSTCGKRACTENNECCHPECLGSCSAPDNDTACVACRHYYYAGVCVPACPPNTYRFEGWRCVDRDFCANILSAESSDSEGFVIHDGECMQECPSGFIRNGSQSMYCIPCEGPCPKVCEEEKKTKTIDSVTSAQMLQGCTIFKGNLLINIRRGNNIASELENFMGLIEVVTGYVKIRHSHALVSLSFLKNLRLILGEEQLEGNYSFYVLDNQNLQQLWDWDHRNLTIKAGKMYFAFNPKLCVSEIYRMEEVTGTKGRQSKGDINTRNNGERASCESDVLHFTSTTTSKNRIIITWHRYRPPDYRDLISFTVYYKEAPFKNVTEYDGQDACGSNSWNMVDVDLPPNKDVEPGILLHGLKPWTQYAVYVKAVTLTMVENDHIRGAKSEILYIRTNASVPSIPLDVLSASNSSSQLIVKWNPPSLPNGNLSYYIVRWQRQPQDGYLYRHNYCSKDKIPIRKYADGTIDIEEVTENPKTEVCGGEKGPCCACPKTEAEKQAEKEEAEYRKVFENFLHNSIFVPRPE
Chain of Insulin-like growth factor 1 receptor (Homo sapiens) (P08069 741-1367 limits assumed): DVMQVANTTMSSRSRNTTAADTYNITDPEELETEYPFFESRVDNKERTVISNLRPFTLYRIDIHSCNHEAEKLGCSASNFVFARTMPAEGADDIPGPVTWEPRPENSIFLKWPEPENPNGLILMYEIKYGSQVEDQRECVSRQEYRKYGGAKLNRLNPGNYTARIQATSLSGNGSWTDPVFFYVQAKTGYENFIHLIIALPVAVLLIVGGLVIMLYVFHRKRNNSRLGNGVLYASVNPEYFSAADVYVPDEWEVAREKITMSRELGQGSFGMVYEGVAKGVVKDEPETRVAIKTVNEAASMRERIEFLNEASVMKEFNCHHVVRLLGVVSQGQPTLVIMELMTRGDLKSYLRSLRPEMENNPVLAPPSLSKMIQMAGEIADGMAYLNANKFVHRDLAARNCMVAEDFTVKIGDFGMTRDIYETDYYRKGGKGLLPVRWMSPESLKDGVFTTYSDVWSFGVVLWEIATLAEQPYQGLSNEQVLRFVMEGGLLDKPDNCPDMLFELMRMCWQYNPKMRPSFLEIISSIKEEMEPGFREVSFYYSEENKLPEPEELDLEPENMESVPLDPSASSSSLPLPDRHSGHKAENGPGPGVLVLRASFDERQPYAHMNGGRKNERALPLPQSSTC
Summary of the method: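 Radiometric kinase panel run robotically at room temperature (21 °C) for 30 min, linear in time and enzyme. […] Activity is expressed as percent of control without compound, from triplicate determinations ± S.D.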

[4] = target: Ribosomal protein S6 kinase alpha-5 (Homo sapiens) (UniProt O75582); assay: Inhibition of recombinant human His6-tagged MSK1 (2 to 802 residues) expressed in baculovirus infected Sf21 cells assessed as remaining activity at 1 uM using GRPRTSSFAEGKK as substrate incubated for 30 mins in presence of [gamma-33P]ATP by filter binding method relative to control
Chain of Ribosomal protein S6 kinase alpha-5 (Homo sapiens) (O75582 whole entry, looked up, the tested form may be a part): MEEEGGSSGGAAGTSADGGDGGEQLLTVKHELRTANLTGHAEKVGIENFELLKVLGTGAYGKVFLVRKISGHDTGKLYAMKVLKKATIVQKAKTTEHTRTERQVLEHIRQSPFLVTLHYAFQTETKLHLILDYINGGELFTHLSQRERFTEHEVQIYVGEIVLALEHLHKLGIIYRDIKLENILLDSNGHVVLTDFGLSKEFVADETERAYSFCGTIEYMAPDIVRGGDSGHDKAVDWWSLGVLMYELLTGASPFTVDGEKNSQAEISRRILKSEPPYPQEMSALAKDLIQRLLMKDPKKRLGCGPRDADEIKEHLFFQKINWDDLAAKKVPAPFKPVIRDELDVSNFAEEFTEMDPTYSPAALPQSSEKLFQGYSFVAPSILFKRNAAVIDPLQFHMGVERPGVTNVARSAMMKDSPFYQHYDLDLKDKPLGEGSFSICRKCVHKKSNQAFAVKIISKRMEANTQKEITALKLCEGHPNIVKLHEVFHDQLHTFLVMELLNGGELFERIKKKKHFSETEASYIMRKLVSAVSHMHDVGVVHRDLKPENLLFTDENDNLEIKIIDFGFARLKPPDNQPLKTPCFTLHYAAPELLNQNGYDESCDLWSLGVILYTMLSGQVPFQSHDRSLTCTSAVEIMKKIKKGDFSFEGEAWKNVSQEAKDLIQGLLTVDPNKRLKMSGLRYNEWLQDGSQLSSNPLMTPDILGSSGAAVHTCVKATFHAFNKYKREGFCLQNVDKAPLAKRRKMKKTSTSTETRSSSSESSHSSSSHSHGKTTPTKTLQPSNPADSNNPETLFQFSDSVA
Summary of the method: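 Robotic radiometric panel assay, 30 min at room temperature (21 °C), with 10 mM magnesium acetate. […] Compound at 1 or 10 µM. Residual activity expressed relative to compound-free control; triplicate average ± S.D.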

[5] = target: Mitogen-activated protein kinase 1 (Homo sapiens) (UniProt P28482); assay: Inhibition of recombinant human N-terminal GST-tagged ERK2 (2 to 360 residues) expressed in Escherichia coli assessed as remaining activity at 10 uM using MBP as substrate incubated for 30 mins in presence of [gamma-33P]ATP by filter binding method relative to control
Chain of Mitogen-activated protein kinase 1 (Homo sapiens) (P28482 whole entry, the tested form may be a part): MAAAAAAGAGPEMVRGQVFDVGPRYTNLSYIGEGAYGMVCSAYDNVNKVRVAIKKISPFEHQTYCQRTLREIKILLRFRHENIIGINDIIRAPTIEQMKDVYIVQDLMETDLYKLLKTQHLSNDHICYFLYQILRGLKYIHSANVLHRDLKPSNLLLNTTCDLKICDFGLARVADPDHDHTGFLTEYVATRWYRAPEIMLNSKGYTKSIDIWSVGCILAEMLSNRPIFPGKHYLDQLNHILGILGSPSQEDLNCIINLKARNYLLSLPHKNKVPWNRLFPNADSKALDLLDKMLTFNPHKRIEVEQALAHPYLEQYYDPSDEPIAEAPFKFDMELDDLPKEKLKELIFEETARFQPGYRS
Summary of the method: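 Incubation was 30 min at room temperature (21 °C) under conditions linear with time and enzyme amount. Activity is reported as percent of control lacking compound, triplicate mean ± S.D.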

[6] = target: Glycogen synthase kinase-3 beta (Homo sapiens) (UniProt P49841); assay: Inhibition of recombinant human His6-tagged GSK3beta (2 to 420 residues) expressed in baculovirus infected Sf21 cells assessed as remaining activity at 10 uM using phospho-GS2 peptide as substrate incubated for 30 mins in presence of [gamma-33P]ATP by filter binding method relative to control
Chain of Glycogen synthase kinase-3 beta (Homo sapiens) (P49841 whole entry, looked up, the tested form may be a part): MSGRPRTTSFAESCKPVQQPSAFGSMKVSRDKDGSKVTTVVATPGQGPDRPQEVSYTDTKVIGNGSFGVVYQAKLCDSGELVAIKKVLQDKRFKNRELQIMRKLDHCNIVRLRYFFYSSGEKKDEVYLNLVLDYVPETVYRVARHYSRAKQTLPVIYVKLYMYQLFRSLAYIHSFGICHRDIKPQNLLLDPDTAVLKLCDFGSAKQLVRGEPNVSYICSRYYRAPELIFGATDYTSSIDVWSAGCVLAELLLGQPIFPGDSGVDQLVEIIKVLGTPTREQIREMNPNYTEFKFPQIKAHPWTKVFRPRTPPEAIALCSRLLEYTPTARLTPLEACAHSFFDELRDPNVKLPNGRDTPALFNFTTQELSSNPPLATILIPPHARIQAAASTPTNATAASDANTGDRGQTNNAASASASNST
Summary of the method: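 Radiometric kinase panel run robotically at 21 °C for 30 min, linear in time and enzyme. […] Activity expressed as percentage of control without inhibitor; triplicate determinations.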

[7] = target: Mitogen-activated protein kinase 9 (Homo sapiens) (UniProt P45984); assay: Inhibition of recombinant human N-terminal His6-tagged JNK2alpha2 (1 to 424 residues) expressed in baculovirus infected Sf21 cells assessed as remaining activity at 10 uM using ATF2 as substrate incubated for 30 mins in presence of [gamma-33P]ATP by filter binding method relative to control
Chain of Mitogen-activated protein kinase 9 (Homo sapiens) (P45984 whole entry, looked up, the tested form may be a part): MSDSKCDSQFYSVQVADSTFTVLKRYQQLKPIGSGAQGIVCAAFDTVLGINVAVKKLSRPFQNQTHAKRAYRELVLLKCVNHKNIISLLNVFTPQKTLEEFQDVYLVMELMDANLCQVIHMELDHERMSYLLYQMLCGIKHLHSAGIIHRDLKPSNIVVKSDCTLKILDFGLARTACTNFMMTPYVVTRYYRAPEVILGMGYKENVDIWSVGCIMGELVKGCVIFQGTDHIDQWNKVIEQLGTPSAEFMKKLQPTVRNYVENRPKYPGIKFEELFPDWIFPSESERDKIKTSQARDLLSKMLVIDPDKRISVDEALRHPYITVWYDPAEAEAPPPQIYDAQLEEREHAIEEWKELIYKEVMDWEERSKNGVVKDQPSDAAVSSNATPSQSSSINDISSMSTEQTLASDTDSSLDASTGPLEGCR

[8] = target: MAP kinase-interacting serine/threonine-protein kinase 1 (Homo sapiens) (UniProt Q9BUB5); assay: Inhibition of recombinant human N-terminal GST-tagged C-terminal His6-tagged MNK1 (2 to 424 residues) expressed in Escherichia coli assessed as remaining activity at 10 uM using eIF4E as substrate incubated for 30 mins in presence of [gamma-33P]ATP by filter binding method relative to control
Chain of MAP kinase-interacting serine/threonine-protein kinase 1 (Homo sapiens) (Q9BUB5 whole entry, looked up, the tested form may be a part): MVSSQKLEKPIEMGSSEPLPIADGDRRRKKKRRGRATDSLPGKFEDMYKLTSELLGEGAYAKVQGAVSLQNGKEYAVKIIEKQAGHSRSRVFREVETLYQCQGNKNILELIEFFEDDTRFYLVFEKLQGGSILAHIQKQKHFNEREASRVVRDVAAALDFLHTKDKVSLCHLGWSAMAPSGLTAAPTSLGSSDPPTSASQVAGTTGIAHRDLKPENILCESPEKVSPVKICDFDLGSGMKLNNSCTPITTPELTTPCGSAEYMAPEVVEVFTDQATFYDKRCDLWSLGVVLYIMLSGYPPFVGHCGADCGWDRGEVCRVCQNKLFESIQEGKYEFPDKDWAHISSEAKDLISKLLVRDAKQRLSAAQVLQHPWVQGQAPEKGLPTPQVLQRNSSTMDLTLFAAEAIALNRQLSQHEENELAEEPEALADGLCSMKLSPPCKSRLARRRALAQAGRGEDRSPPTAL

[9] = target: Serine/threonine-protein kinase 3 (Homo sapiens) (UniProt Q13188); assay: Inhibition of recombinant human N-terminal GST-tagged MST2 (2 to 491 residues) expressed in baculovirus infected Sf21 cells assessed as remaining activity at 10 uM using MBP as substrate incubated for 30 mins in presence of [gamma-33P]ATP by filter binding method relative to control
Chain of Serine/threonine-protein kinase 3 (Homo sapiens) (Q13188 whole entry, the tested form may be a part): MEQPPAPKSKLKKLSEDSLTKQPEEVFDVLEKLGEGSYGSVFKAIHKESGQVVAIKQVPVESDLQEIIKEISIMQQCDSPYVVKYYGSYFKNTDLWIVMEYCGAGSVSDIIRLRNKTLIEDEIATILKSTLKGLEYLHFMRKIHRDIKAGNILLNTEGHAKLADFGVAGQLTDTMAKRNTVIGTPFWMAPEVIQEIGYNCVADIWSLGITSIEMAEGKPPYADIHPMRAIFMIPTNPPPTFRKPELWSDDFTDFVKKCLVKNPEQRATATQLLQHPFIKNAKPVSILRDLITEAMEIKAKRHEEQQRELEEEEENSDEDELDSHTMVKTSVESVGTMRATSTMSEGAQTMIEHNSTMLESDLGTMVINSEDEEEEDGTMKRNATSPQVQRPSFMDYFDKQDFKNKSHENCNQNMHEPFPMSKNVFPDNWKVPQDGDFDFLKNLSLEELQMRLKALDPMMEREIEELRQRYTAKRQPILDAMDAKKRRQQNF
Summary of the method: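 Panel assays were run for 30 min at 21 °C, within the linear range for time and enzyme. […] Results are percent activity remaining relative to compound-free control, averaged from triplicate ± S.D.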

[10] = target: Dual specificity mitogen-activated protein kinase kinase 1 (Homo sapiens) (UniProt Q02750); assay: Inhibition of recombinant human MKK1 (2 to 393 residues) expressed in Escherichia coli at 10 uM using MBP as substrate incubated for 30 mins in presence of [gamma-33P]ATP by filter binding method relative to control
Chain of Dual specificity mitogen-activated protein kinase kinase 1 (Homo sapiens) (Q02750 whole entry, the tested form may be a part): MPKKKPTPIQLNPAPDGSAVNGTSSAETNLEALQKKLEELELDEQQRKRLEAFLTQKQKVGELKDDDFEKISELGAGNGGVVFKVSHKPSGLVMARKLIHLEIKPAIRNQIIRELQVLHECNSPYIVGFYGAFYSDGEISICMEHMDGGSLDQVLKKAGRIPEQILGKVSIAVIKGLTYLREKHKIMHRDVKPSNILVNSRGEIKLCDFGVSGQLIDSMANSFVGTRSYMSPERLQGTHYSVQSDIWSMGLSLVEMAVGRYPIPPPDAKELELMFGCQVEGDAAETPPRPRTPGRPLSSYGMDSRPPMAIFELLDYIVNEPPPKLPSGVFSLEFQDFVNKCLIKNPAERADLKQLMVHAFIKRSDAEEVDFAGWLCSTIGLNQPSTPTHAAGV
Summary of the method: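 Kinase panel run robotically at 21 °C for 30 min, linear in time and enzyme. […] Compound tested at 1 or 10 µM. Activity given as percentage of incubations without compound, mean of triplicates ± S.D.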

[11] = target: Sphingosine kinase 1 (Homo sapiens) (UniProt Q9NYA1); assay: Inhibition of SPHK1 (unknown origin) assessed as remaining activity at 1 uM using sphingosine as substrate incubated for 30 mins in presence of ATP relative to control
Summary of the method: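 SPHK1 assayed with 10 μM sphingosine, 10 μM ATP in 50 mM Tris/HCl pH 7.5, 150 mM NaCl, 5 mM MgCl2, 1 mM EGTA, 1 mM DTT, 30 min at room temperature. ATP remaining read by Kinase-Glo Plus luminescence after 10 min. Activity as % of control, triplicate.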

MEF = assay: Growth inhibition of MEF cells assessed reduction in cell viability at 3 uM incubated for 1 to 3 days by crystal violet staining based assay; type: toxicity; conditions: mouse, time 1-3 day
Summary of the method: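 MEFs seeded at 20000 cells per 1.91 cm2 well, grown overnight in 10% foetal bovine serum, then cultured 1, 2 or 3 days with 3 μM inhibitor, 100 nM rapamycin or DMSO. Medium changed every 24 h with freshly dissolved inhibitors. Cells fixed in 4% paraformaldehyde, stained with 0.1% Crystal Violet, dye extracted in 10% acetic acid, A590 read. Quadruplicate wells, expressed as % of DMSO control.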

mTORC2 (Homo sapiens) = mTORC2 (Homo sapiens) (UniProt P42345+Q6R327+Q9BVC4+Q9BPZ7); conditions: HEK293, dose 30-1000 nM, time 30.0 min
[12] = target: Serine/threonine-protein kinase D1 (Homo sapiens) (UniProt Q15139); assay: Inhibition of recombinant human N-terminal His6-tagged PKD1 (2 to 912 residues) expressed in baculovirus infected Sf21 cells assessed as remaining activity at 1 uM using KKLNRTLSVA as substrate incubated for 30 mins in presence of [gamma-33P]ATP by filter binding method relative to control

COc1ccc(-c2ccc3c(N4CCOCC4)nc(N4C[C@@H](C)O[C@@H](C)C4)nc3n2)cc1CO [Ku-0063794]
Activity [1]: 90%
Activity [2]: 90%
Activity [3]: 117%
Activity [4]: 101%
Activity [5]: 92%
Activity [6]: 91%
Activity [7]: 103%
Activity [8]: 75%
Activity [9]: 102%
inhibition [10]: 55%
Activity [11]: 108%
growth inhibition (GI) (MEF): Toxic
inhibition (mTORC2 (Homo sapiens)): Dose-Dependent Effect
Activity [12]: 80%
